Source: ChEMBL document CHEMBL1250515, “4-(3-Halo/amino-4,5-dimethoxyphenyl)-5-aryloxazoles and -N-methylimidazoles that are cytotoxic against combretastatin A resistant tumor cells and vascular disrupting in a cisplatin resistant germ cell tumor model” (J Med Chem, 2010)
The source made the active and inactive calls. The calls are words filed in the database; no cut-off is given here.

How the values were obtained:
[1] = Cytotoxicity against human 518A2 cells after 72 hrs by MTT assay; assay type: functional, cell-based; settings: 518A2, 72 h
Summary of the method: (§1)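 MTT read-out. HL-60 seeded at 5 × 10⁵/mL and adherent lines at 5 × 10⁴/mL, precultured 24 h, then exposed to compounds for 72 h at 37 °C, 5% CO₂. MTT final 0.05% (HL-60, 518A2) or 0.1% (others), 2 h. Formazan dissolved in SDS/DMSO/acetic acid; A570 minus A630. Quadruplicates; viability relative to controls; IC50 from four-parameter Hill fit.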

HL-60 [2] = experiment: Cytotoxicity against human HL60 cells after 72 hrs by MTT assay; assay type: functional, cell-based; settings: HL-60, 72 h; summary of the method: as §1
HT-29 = experiment: Cytotoxicity against human HT-29 cells after 72 hrs by MTT assay; assay type: functional, cell-based; settings: HT-29, 72 h; summary of the method: as §1
HL-60 [3] = experiment: Induction of apoptosis in human HL60 cells assessed as intact mitochondria at 5 uM after 72 hrs relative to control; assay type: functional
HL-60 [4] = experiment: Induction of apoptosis in human HL60 cells assessed as ROS production at 50 uM after 24 hrs by NBT reduction assay relative to control; assay type: functional
518A2 [5] = experiment: Induction of apoptosis in human 518A2 cells assessed as ROS production at 50 uM after 24 hrs by NBT reduction assay relative to control; assay type: functional
518A2 [6] = experiment: Induction of apoptosis in human 518A2 cells assessed as intact mitochondria at 5 uM after 72 hrs relative to control; assay type: functional
[7] = Cytotoxicity against human vinblastine-resistant KBV1 cells after 72 hrs by MTT assay; assay type: functional, cell-based; settings: KB-V1, 72 h; summary of the method: as §1
[8] = Cytotoxicity against human multidrug-resistant MCF7/Topo cells after 72 hrs by MTT assay; assay type: functional, cell-based; summary of the method: as §1
[9] = Cytotoxicity against human H12.1 cells after 96 hrs by SRB assay; assay type: functional, cell-based
Summary of the method: (§2)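 Germ cell tumor lines seeded on day 0 at densities ensuring exponential growth, exposed from day 1 to drug at 0.001–10 μM in medium. Surviving cells relative to untreated controls read on day 5 by sulforhodamine B colorimetric assay (96 h exposure). IC50 from four-parameter Hill fit of concentration-response curves.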

[10] = Cytotoxicity against human cisplatin-resistant 1411HP cells after 96 hrs by SRB assay; assay type: functional, cell-based; summary of the method: as §2
[11] = Inhibition of tubulin polymerization by fluorescence-based assay; settings: TDE = time-dependent effect
Summary of the method: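 Purified tubulin polymerization kit, fluorescence-based; polymerization followed as relative fluorescence units at excitation 360 nm and emission 465 nm. Compounds and reference agents tested at 3 μM. Four to five independent experiments.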

HL-60 [12] = experiment: Induction of apoptosis in human HL60 cells at 10 uM after 16 hrs by TUNEL assay; assay type: functional
Gallus gallus [13] = organism: Gallus gallus; experiment: Antiangiogenic activity in vascular system of fertilized chicken embryo assessed as vessel shrinkage after 24 hrs by CAM assay; assay type: functional, tissue-based
Gallus gallus [14] = organism: Gallus gallus; experiment: Antiangiogenic activity in vascular system of fertilized chicken embryo assessed as complete degradation of vascular system after 3 days by CAM assay; assay type: functional, tissue-based
1411HP [15] = experiment: Antitumor activity against human 1411HP cells xenografted in mouse assessed as intratumoral hemorrhage at 30 mg/kg, ip after 24 hrs; assay type: functional, organism-based; design: dose 30 mg/kg
Summary of the method: (§3)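 Mice carried subcutaneous left-flank xenografts from 10 million 1411HP cells in 150 μL PBS. After 4 weeks, two mice with tumors of ~1 cm³ received a single ip dose of 30 mg/kg. Tumors were inspected for swelling and hemorrhage after 24 h. Body weight was recorded twice weekly, and daily during therapy.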

1411HP [16] = experiment: Antitumor activity against human 1411HP cells xenografted in mouse assessed as swelling of tumor at 30 mg/kg, ip after 24 hrs; assay type: functional, organism-based; design: dose 30 mg/kg; summary of the method: as §3
1411HP [17] = experiment: Antitumor activity against human 1411HP cells xenografted in mouse assessed as slow regrowth of tumor at 30 mg/kg, ip single dose
1411HP [18] = experiment: Antitumor activity against human 1411HP cells xenografted in mouse assessed as tumor regression at 20 mg/kg, ip qd for 2 days; assay type: functional, organism-based; design: dose 20 mg/kg
Summary of the method: (§4)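 Subcutaneous flank xenografts were grown from 10 million 1411HP cells in 150 μL PBS. Two mice with tumors of ~2.5 cm³ were dosed ip at 20 mg/kg on 2 consecutive days. Tumor volume was measured by caliper as a² × b × 0.5. Body weight was recorded twice weekly, and daily during therapy.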

1411HP [19] = experiment: Antitumor activity against human 1411HP cells xenografted in mouse assessed as slow regrowth of tumor at 20 mg/kg, ip qd for 2 days; assay type: functional, organism-based; design: dose 20 mg/kg; summary of the method: as §4
Mus musculus [20] = experiment: Toxicity in human 1411HP cells xenografted mouse at 20 mg/kg, ip qd for 2 days; assay type: organism-based; design: dose 20 mg/kg, route intraperitoneal; summary of the method: as §4
Mus musculus [21] = experiment: Toxicity in human 1411HP cells xenografted mouse at 30 mg/kg, ip; assay type: organism-based; design: dose 30 mg/kg, route intraperitoneal; settings: in vivo; summary of the method: as §3
1411HP [22] = experiment: Antitumor activity against human 1411HP cells xenografted in mouse assessed as tumor regression at 20 mg/kg, ip administered on day 16/17 and 35/36; assay type: functional, organism-based; design: dose 20 mg/kg
1411HP [23] = experiment: Antitumor activity against human 1411HP cells xenografted in mouse assessed as prolonged periods of stabilization at 20 mg/kg, ip administered on day 16/17 and 35/36; assay type: functional, organism-based; design: dose 20 mg/kg
Mus musculus [24] = experiment: Toxicity in human 1411HP cells xenografted mouse at 20 mg/kg, ip administered on day 16/17 and 35/36; assay type: organism-based; design: dose 20 mg/kg, route intraperitoneal; settings: in vivo
Mus musculus [25] = experiment: Toxicity in human 1411HP cells xenografted mouse assessed as body weight change at 20 mg/kg, ip administered on day 16/17 and 35/36; assay type: organism-based; design: dose 20 mg/kg, route intraperitoneal; settings: in vivo

SMILES	IC50 [1] [nM]	IC50 (HL-60 [2]) [nM]	IC50 (HT-29) [nM]	Activity (HL-60 [3]) [%]	Activity (HL-60 [4]) [%]	Activity (518A2 [5]) [%]	Activity (518A2 [6]) [%]	IC50 [7] [nM]	IC50 [8] [nM]	other results
COc1ccc(-c2c(-c3cc(N)c(OC)c(OC)c3)ncn2C)cc1F.Cl	> 10000	> 10000	> 50000	90	1.2	1.4	98			
COc1cc(-c2ncn(C)c2-c2ccc(N(C)C)cc2)cc(Br)c1OC.Cl	860	0.2	4.3	63	1.6	6.7	82			
COc1cc(-c2ncoc2-c2ccc(N(C)C)cc2)cc(N)c1OC.Cl	110	0.9	> 15000	62	1.4	3.3	82			
COc1ccc(-c2c(-c3cc(Cl)c(OC)c(OC)c3)ncn2C)cc1F.Cl	400	> 10000	530	55	1.6	4.8	84			
COc1ccc(-c2c(-c3cc(Br)c(OC)c(OC)c3)ncn2C)cc1N.Cl.Cl	6.4	0.1	0.02	66	1.5	3.8	80	200	340	IC50 [9]: 22 nM; IC50 [10]: 54 nM; inhibition [11]: tde; Activity (HL-60 [12]): 60%; Activity (Gallus gallus [13]): inactive; Activity (Gallus gallus [14]): inactive; Activity (1411HP [15]): Active; Activity (1411HP [16]): Active; Activity (1411HP [17]): Active
COc1ccc(-c2c(-c3cc(N)c(OC)c(OC)c3)ncn2C)cc1O.Cl	2800	4600	> 100000	76	1.1	1.8	94			
COc1cc(-c2ncn(C)c2-c2ccc(N(C)C)cc2)cc(Cl)c1OC.Cl	2300	0.02	0.2	61	2.4	6	80			
COc1cc(-c2ncn(C)c2-c2ccc3c(Cl)cn(C)c3c2)cc(N)c1OC.Cl	3100	0.04	14	60	1.6	6.4	77	160	3.8	
COc1ccc(-c2ocnc2-c2cc(N)c(OC)c(OC)c2)cc1N.Cl	2	3.8	57	62	1.5	3.5	85	0.01	1.23	Activity (HL-60 [12]): 60%; Activity (Gallus gallus [13]): inactive; Activity (Gallus gallus [14]): inactive
COc1ccc(-c2c(-c3cc(Br)c(OC)c(OC)c3)ncn2C)cc1F.Cl	66	9700	510	60	1.4	3.9	89			
COc1ccc(-c2c(-c3cc(OC)c(OC)c(OC)c3)ncn2C)cc1N	> 100000	> 100000	64	74	2.2	1.5	87	300	> 10000	
COc1ccc(-c2c(-c3cc(Cl)c(OC)c(OC)c3)ncn2C)cc1N.Cl.Cl	62	0.2	0.06	65	1.8	4.4	80	400	320	IC50 [9]: 30 nM; IC50 [10]: 60 nM; inhibition [11]: tde; Activity (HL-60 [12]): 60%; Activity (Gallus gallus [13]): Active; Activity (Gallus gallus [14]): Active; Activity (1411HP [15]): Active; Activity (1411HP [16]): Active; Activity (1411HP [18]): Active; Activity (1411HP [19]): Active; Activity (Mus musculus [20]): Non-toxic; Activity (Mus musculus [21]): Non-toxic; Activity (1411HP [22]): Active; Activity (1411HP [23]): Active; Activity (Mus musculus [24]): Non-toxic; Activity (Mus musculus [25]): Non-toxic
COc1ccc(/C=C\c2cc(OC)c(OC)c(OC)c2)cc1O [COMBRETASTATIN A4]	18	0.1	3600					0.4	500	
